Among the data in PubChem BioAssay AID540295 (The Scripps Research Institute Molecular Screening Center, 2011) are inhibition values, retold here.

SMILES strings stand for the structures. Among all 360,000 compounds or so, about 1,700 (0.47%) were called active. Shown is part of a subset that was picked to be rich in actives. A number with no mark means an inactive call.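 How the source made its calls: active means inhibition above its plate's cutoff, the mean of tested wells on that plate plus 3 SD (cut at about 29% in these data); inactive means the rest.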

Chain of Melanocortin receptor 4 (Homo sapiens) (P32245 whole entry, looked up): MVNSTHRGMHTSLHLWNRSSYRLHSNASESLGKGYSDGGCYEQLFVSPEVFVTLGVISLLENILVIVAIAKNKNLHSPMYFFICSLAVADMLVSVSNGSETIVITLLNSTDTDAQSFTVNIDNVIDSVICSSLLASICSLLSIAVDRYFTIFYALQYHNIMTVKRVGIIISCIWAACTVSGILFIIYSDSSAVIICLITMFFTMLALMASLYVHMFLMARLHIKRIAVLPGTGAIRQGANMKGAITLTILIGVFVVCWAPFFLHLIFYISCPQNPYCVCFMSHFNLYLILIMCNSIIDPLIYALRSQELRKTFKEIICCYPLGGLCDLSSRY

In this experiment the target is Melanocortin receptor 4 (Homo sapiens) (UniProt P32245). The experiment is described as follows: MC4R antagonists of cAMP signaling, primary screen, cell-based, TR-FRET, antagonist arm of biased-ligand search (AID 540295).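 Further: 0% = Melanotan II alone and 100% = Melanotan II plus saturating MCL0020.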 As to conditions: MC4R-expressing cells, MTII-stimulated cAMP, LANCE TR-FRET; at 6.5 µM; active compounds read high. Put shortly:
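System: U2OS-MC4R stable cell line; Technique: Eu-cAMP/anti-cAMP TR-FRET, emission 671 nm; Repeats: single well per compound; Also added: Melanotan II; Dosing: one concentration, 6.5 µM nominal; Schedule: 30-min compound, 1-h challenge, 1-h detection, room temperature.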
(In general: In TR-FRET formats the signal depends on donor and acceptor labels being close together.)
For the compound `Cc1c(Cl)cccc1NC(=O)NCc1ccc(C)n1C`, the inhibition was 5.07%. On to `CCN(CC)S(=O)(=O)c1ccc(Cl)c(C(=O)NCCN2CCOCC2)c1`, for which the inhibition was -2.31%. Under `O=C(Nc1nnc(Cc2ccc(Cl)cc2)s1)c1ccncc1` stands 11.2%; under `Cc1cccc(CN2CCC(CNC(=O)Nc3ccc(F)c(Cl)c3)CC2)c1`, 1.8%.

With `O=C(CN1CCCC1)Nc1sc2c(c1C(=O)Nc1ccccc1)CCCC2`, the inhibition is -1.77%.

Consider `CC(NS(=O)(=O)c1ccc(Br)cc1)C(=O)NCC1CCCO1` (stereo not drawn), for which the inhibition was 40.5% (active).

With `O=C(Nc1nn(Cc2ccccc2F)cc1Br)c1cccs1`, the inhibition is 11.3%. Next, `Cc1ccc(S(=O)(=O)N(CC(=O)NCc2ccco2)c2ccccc2C)cc1`: 12.4%. On to `CC(C)c1ccc(NC(=O)CCN2C(=O)c3ccc([N+](=O)[O-])cc3C2=O)cc1`, for which the inhibition was 7.45%. Regarding `CN(CC(=O)NCCc1ccccn1)S(=O)(=O)c1ccc(Cl)cc1`, the inhibition was 30.3% (active).

With `COc1ccccc1N(CC(=O)N/N=C(\C)c1ccccc1O)S(=O)(=O)c1ccc(C)cc1`, the inhibition is 33.9% (active). Under `CCn1c2ccccc2c2cc(NC(=O)COC(=O)c3cc(S(=O)(=O)N4CCCCC4)ccc3Cl)ccc21` stands -0.18%. Turning to `NC(=O)CSc1nnc(NC(=O)c2ccc(Br)o2)s1`, the inhibition is -2.81%. Under `Cc1ccc(S(=O)(=O)N(C)CC(=O)OCC(=O)N2CC(=O)Nc3ccccc32)cc1` stands 33.9% (active); under `COC(=O)COc1ccc2c(=O)c(Oc3ccccc3Br)coc2c1`, 11%.

Consider `Cc1nc2ccccc2c(=O)n1NC(=O)c1ccc(Cl)c([N+](=O)[O-])c1`, for which the inhibition was 49% (active). In the case of `Cc1ccc(S(=O)(=O)N2CCC(C(=O)OCC(=O)N3CC(=O)Nc4ccccc43)CC2)cc1`, the inhibition is 20.2%.

Regarding `CCCCCCCC(=O)OC(CN1CCCCCC1)CN1CCCC1=O` (stereo not drawn), the inhibition is 3.62%. Next, `COc1cc(C(=O)NCc2ccc(-n3cccc3)cc2)cc(OC)c1OC`: 5.76%; `O=S(=O)(NCc1ccco1)c1cnc(Cl)c(Cl)c1`: 44.9% (active). Under `CC(C)CC(=O)Nc1cc(C(F)(F)F)ccc1N1CCOCC1` stands 8.93%. Next, `COc1ccc(Oc2c(Cl)cnn(-c3ccccc3)c2=O)cc1`: 54.6% (active). Regarding `O=C(CN1CCCSc2ccccc21)N1CCN(S(=O)(=O)c2cccc(F)c2)CC1`, the inhibition is 5.01%. Under `O=C(O)CCn1cc(/C=C/C(=O)c2ccc(Cl)cc2)c(-c2cccc(Br)c2)n1` stands 32.5% (active); under `Cc1nn(Cc2ccc(F)cc2)c(C)c1NC(=O)c1noc2c1CCc1ccccc1-2`, 10.4%; under `CCOC(=O)C1(C)CCCN(C(=O)c2ccc(F)c(Cl)c2)C1` (stereo not drawn), -0.84%. Next, `CC=CCn1c(SCCCc2ccccc2)nc2c1c(=O)[nH]c(=O)n2C`: -6.73%; `Cc1ccc(Cl)cc1-c1ccc(/C=N/n2cnnc2)o1`: -0.99%; `COc1ccc(CCNC(=O)COC(=O)c2cnc(Cl)c(Cl)c2)cc1`: 39.7% (active). For the compound `CC(=O)c1cccc(NC(=O)C2CCCN(S(=O)(=O)c3cccc4nonc34)C2)c1` (stereo not drawn), the inhibition was 0.67%. For the compound `C=CC(=O)OCCOCCOCCOCCOC(=O)C=C`, the inhibition is -0.74%. Under `O=C(O)c1ccc2c(=O)n3c(nc2c1)/C(=C/c1ccc(Cl)c([N+](=O)[O-])c1)CC3` stands 0.52%.

Regarding `Cc1ccc(S(=O)(=O)CCC(=O)OCc2ccccc2)cc1`, the inhibition is 3.4%. Next, `N#CC1=C(N)Oc2[nH]c(=S)[nH]c(=O)c2C12C(=O)Nc1ccccc12` (stereo not drawn): -0.32%.

In the case of `Cc1ccc(NC(=O)Cn2c(=O)n(CCC(=O)NC3CCN(Cc4ccccc4)CC3)c(=O)c3ccccc32)cc1`, the inhibition was 8.52%. Under `COc1ccc(NC2CCCN(C(=O)c3ccccc3-c3ncc[nH]3)C2)cc1` (stereo not drawn) stands 4.61%.

`CCn1c2ccccc2c2cc(NC(=O)C/C(C)=N/NC(=O)c3ccccc3N)ccc21`: the inhibition was 28.8% (active). Regarding `COc1ccc(CCNC(=O)c2c(C)nn(-c3ccccc3)c2Cl)cc1`, the inhibition is 13.4%. Under `O=NN(CCCl)C(=O)NCCc1cccc[n+]1[O-]` stands 7.72%. Under `CCOC(=O)N1CCN(C(=O)C2CCN(S(C)(=O)=O)CC2)CC1` stands 3.32%. Under `Cc1ccc(NC(=O)COC(=O)C2CC2)cc1S(=O)(=O)N1CCOCC1` stands 5.97%; under `Cc1ccc(S(=O)(=O)N2CCCC2C(=O)NCc2ccco2)cc1` (stereo not drawn), -0.46%. For `CC(CNc1ccc([N+](=O)[O-])c2cccnc12)Nc1c([N+](=O)[O-])cc(C(F)(F)F)cc1[N+](=O)[O-]` (stereo not drawn), the inhibition is 7.59%. Next, `COc1ccc2c(c1)C(=O)Nc1cc(Cl)ccc1N2`: -3.19%; `O=C(O)CN1C(=O)CC(Cc2ccccc2)C1=O` (stereo not drawn): -3.51%.

As for `COc1ccc(N2C(=O)C3C(C2=O)C(C(=O)c2ccccc2)N2CCCC32)cc1` (stereo not drawn), the inhibition is 30.8% (active). For `Cc1ccc(NC(=O)COC(=O)CNC(=O)c2ccc(Cl)cc2Cl)cc1S(=O)(=O)N1CCOCC1`, the inhibition is 31.4% (active). Under `Cc1ccccc1N1CC(C(=O)Nc2ccc3c(c2)OCO3)CC1=O` (stereo not drawn) stands 8.22%; under `CN(C)/C(CN1CCCCC1)=C1\N=C(c2ccccc2)OC1=O`, 7.27%. Under `COc1cc(NC(=O)c2cc(-c3ccc(F)cc3OC(C)C)n[nH]2)cc(OC)c1OC` stands 19.5%. Under `Cc1ccc2c(c1)C1CN(C)CCC1N2S(=O)(=O)c1ccc(Oc2ccc([N+](=O)[O-])cc2)cc1` (stereo not drawn) stands 2.73%; under `O=C(NCc1cccnc1)c1cc(S(=O)(=O)N2CCOCC2)c(Cl)cc1Cl`, 2.73%; under `O=C(COC(=O)/C=C/c1cn(-c2ccccc2)nc1-c1cccnc1)Nc1ccc(Cl)cc1Cl`, 11.1%.

Turning to `Cc1c(Cl)cccc1NC(=S)NCC(O)c1ccccc1` (stereo not drawn), the inhibition is 3.92%. Next, `CN(C)C(CNC(=O)c1cccc(C#N)c1)c1ccco1` (stereo not drawn): 0.76%. Next, `COc1ccccc1CC(=O)Nc1ccc(F)cc1F`: 28.9% (active); `CCOc1ccccc1Oc1cn[nH]c1-c1ccc(OC)cc1O`: 2.19%; `CC/C(Cc1ccccc1)=N/NC(=O)CCn1nnc2ccccc21`: 9.16%.

The term inhibition denotes the relative decrease from the control value, in per cent.
